From ChEMBL document CHEMBL2384965, “ABSOLUTE CONFIGURATION AND BIOLOGICAL PROPERTIES OF ENANTIOMERS OF CFTR INHIBITOR BPO-27” (ACS Med Chem Lett, 2013)
Each block holds one compound with its values, some of them ahead of it. Activity calls are given as the source filed them. The rule behind the calls is not given here.

Assays:
[1] = target: T1, Cystic fibrosis transmembrane conductance regulator (Homo sapiens, UniProt P13569); assay: Inhibition of wild type human CFTR chloride conductance expressed in forskolin-stimulated rat FRT cells by short-circuit current analysis in presence of transepithelial chloride gradient; assay type: cell-based
Summary of the method: (§1)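 FRT epithelial cells expressing human wild-type CFTR, basolateral membrane permeabilized with amphotericin B, transepithelial chloride gradient applied. CFTR chloride conductance activated with 10 μM forskolin; inhibition read as the reduction in short-circuit current.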

[2] = target: T1, Cystic fibrosis transmembrane conductance regulator; assay: Inhibition of wild type human CFTR chloride conductance expressed in forskolin-stimulated rat FRT cells at 100 nM by short-circuit current analysis in presence of transepithelial chloride gradient; assay type: cell-based; summary of the method: as §1
Target sequence in this assay (P13569 whole entry, looked up): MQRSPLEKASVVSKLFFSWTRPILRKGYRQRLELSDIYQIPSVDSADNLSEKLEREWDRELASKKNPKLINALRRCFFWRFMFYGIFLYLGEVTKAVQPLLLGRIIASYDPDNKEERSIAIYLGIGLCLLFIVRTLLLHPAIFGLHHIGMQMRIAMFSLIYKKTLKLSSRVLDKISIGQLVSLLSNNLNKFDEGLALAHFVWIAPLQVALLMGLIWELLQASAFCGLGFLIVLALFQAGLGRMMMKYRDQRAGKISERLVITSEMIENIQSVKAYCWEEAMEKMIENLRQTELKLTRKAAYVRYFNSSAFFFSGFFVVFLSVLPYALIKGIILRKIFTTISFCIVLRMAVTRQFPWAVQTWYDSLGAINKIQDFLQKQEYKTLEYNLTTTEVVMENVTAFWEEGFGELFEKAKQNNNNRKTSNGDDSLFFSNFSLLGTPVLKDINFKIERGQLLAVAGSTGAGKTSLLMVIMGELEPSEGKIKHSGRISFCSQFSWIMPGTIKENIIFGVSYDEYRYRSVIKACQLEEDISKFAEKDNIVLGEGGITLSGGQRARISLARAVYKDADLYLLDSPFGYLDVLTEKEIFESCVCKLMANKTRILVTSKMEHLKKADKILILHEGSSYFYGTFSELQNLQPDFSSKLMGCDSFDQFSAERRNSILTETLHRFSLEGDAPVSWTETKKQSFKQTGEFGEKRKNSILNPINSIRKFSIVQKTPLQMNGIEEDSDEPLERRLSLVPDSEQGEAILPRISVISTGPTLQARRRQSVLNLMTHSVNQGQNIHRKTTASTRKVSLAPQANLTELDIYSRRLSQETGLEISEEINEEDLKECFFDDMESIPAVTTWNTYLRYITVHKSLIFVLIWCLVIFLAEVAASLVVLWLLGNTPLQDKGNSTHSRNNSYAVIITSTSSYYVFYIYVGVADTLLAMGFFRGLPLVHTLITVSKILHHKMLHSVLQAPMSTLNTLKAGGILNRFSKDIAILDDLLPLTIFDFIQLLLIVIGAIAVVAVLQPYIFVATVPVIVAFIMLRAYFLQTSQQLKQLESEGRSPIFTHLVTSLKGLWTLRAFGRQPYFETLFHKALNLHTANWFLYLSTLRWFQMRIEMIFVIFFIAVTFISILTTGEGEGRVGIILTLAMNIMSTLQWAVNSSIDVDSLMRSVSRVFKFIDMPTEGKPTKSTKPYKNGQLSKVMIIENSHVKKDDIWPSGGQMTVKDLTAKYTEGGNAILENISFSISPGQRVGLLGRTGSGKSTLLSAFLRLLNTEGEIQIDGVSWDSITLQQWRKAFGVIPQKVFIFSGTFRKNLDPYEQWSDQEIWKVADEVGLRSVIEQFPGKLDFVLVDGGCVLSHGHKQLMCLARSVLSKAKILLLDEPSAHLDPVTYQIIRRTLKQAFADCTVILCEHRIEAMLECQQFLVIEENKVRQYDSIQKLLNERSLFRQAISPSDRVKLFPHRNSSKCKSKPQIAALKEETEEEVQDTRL

Serum [3] = assay: Metabolic stability in mouse serum assessed as formation of (S)-BPO-27 at 5 mg measured at 4 hrs by hydrogen-deuterium exchange assay; assay type: ADME, cell-free
[4] = Half life in CD1 mouse at 10 mg/kg, ip administered as bolus dose; assay type: ADME, organism-based; parameters: dose 10 mg/kg, route intraperitoneal; conditions: in vivo
Summary of the method: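 Single bolus i.p. dose of 10 mg/kg in mice, given in 5% DMSO, 2.5% Tween-80 and 2.5% PEG400 in water. Blood sampled at set times; serum compound measured by LC/MS ion chromatograms (m/z 548 [M+H]+) against a calibration of known amounts spiked into blood (linear, sensitivity better than 500 nM). Mean ± S.E., n = 3; t1/2 from the decay of the parent compound.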

[5] = Drug uptake in CD1 mouse kidney at 10 mg/kg, ip administered as bolus dose measured at 4 hrs by LC-MS analysis; assay type: ADME, organism-based; parameters: dose 10 mg/kg, route intraperitoneal; conditions: read-out: Drug uptake
Summary of the method: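 Mice received a single bolus intraperitoneal dose of 10 mg/kg in 5% DMSO, 2.5% Tween-80 and 2.5% PEG400 in water. Kidney homogenate was taken at 4 h and the compound measured by LC/MS (3 mice).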

[6] = Drug metabolism in rat liver microsomes at 5 uM measured over 4 hrs by LC/MS analysis in presence of NADPH; assay type: ADME, Microsome; conditions: read-out: Drug metabolism
Serum [7] = assay: Metabolic stability in mouse serum at 5 mg after 4 hrs by hydrogen-deuterium exchange assay; assay type: ADME, cell-free

Structure (SMILES): CC(C)N.Cn1c(=O)c2c(-c3ccccc3)n3c(c2n(C)c1=O)[C@@H](c1ccc(Br)o1)Oc1ccc(C(=O)O)cc1-3 [listing 1 of 2 here]
inhibition [2]: inactive

Structure (SMILES): Cn1c(=O)c2c(-c3ccccc3)n3c(c2n(C)c1=O)[C@H](c1ccc(Br)o1)Oc1ccc(C(=O)O)cc1-3
Stability (Serum [3]): Stable
half-life [4]: 1.6 h
concentration at 4 h [5]: 600 nM
metabolised at 4 h, 5 µM [6]: < 5%

Structure (SMILES): CCOC(=O)c1ccc2c(c1)-n1c(-c3ccccc3)c3c(=O)n(C)c(=O)n(C)c3c1[C@@H](c1ccc(Br)o1)O2
inhibition [2]: inactive

Structure (SMILES): CC(C)N.Cn1c(=O)c2c(-c3ccccc3)n3c(c2n(C)c1=O)[C@@H](c1ccc(Br)o1)Oc1ccc(C(=O)O)cc1-3 [listing 2 of 2 here]
Stability (Serum [7]): Stable

Now from value to compound:

inhibition [1]: Dose-dependent effect
inhibition [2]: Active
Structure (SMILES): CC(C)N.Cn1c(=O)c2c(-c3ccccc3)n3c(c2n(C)c1=O)[C@H](c1ccc(Br)o1)Oc1ccc(C(=O)O)cc1-3 [listing 1 of 2 here]

IC50 [1]: 4 nM
Structure (SMILES): CC(C)N.Cn1c(=O)c2c(-c3ccccc3)n3c(c2n(C)c1=O)[C@H](c1ccc(Br)o1)Oc1ccc(C(=O)O)cc1-3 [listing 2 of 2 here]

metabolised at 4 h, 5 µM [6]: < 5%
Structure (SMILES): Cn1c(=O)c2c(-c3ccccc3)n3c(c2n(C)c1=O)[C@@H](c1ccc(Br)o1)Oc1ccc(C(=O)O)cc1-3
